Several values for one entry are separate records, joined by “and”; a condition that tells them apart may be missing. Equal values may be shown once.
System: HEK-293T
Test: Multiplex assay against HEK293T
Type: toxicity, cell-based
Conditions: human
How it was run: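 Live cells were stained at seeding with Hoechst33342, BioTracker Green Microtubule Cytoskeleton Dye, MitoTracker Red and Annexin V Alexa Fluor 680, then imaged on a CQ1 microscope at 37°C and 5% CO2 after compound addition. CellPathfinder machine-learning gating split cells into Hoechst high-intensity objects or normal cells. Normal cells were split into healthy, pyknosed or fragmented nuclei, and pyknosed cells into mitotic or apoptotic. Tubulin, mitochondrial-mass and membrane-permeability phenotypes are per cents of healthy-nucleus cells.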

[1] = 12 h, 1 µM, compound concentration 1 uM
[2] = 12 h, 10 µM, compound concentration 10 uM
[3] = 24 h, 1 µM, compound concentration 1 uM
[4] = 24 h, 10 µM, compound concentration 10 uM
[5] = 48 h, 1 µM, compound concentration 1 uM
[6] = 48 h, 10 µM, compound concentration 10 uM

CCCCCCNC(=O)Nc1ccc(S(=O)(=O)Nc2ccc(CCNC[C@H](O)COc3ccc(O)cc3)cc2)cc1 [L-755507]
Population Apoptotic (%) [1]: 35% and 31%
Population Fragmented Nuclei (%) [1]: 8% and 6%
Population Healthy Nuclei (%) [1]: 84% and 83%
Population Hoechst High Intensity Objects (%) [1]: 7%
Population Membrane Permeable-Phenotype (%) [1]: 0%
Population Mitochondria Different-Phenotype (%) [1]: 39% and 64%
Population Mitotic Cells (%) [1]: 64% and 68%
Population Normal (%) [1]: 92%
Population Pyknosed Nuclei (%) [1]: 7% and 10%
Population Tubulin-Different-Phenotype (%) [1]: 28% and 32%
Total Cell Count [1]: 494 and 403
Population Apoptotic (%) [2]: 58% and 71%
Population Fragmented Nuclei (%) [2]: 10% and 8%
Population Healthy Nuclei (%) [2]: 74% and 79%
Population Hoechst High Intensity Objects (%) [2]: 17% and 7%
Population Membrane Permeable-Phenotype (%) [2]: 0%
Population Mitochondria Different-Phenotype (%) [2]: 69% and 87%
Population Mitotic Cells (%) [2]: 41% and 28%
Population Normal (%) [2]: 82% and 92%
Population Pyknosed Nuclei (%) [2]: 14% and 11%
Population Tubulin-Different-Phenotype (%) [2]: 68% and 61%
Total Cell Count [2]: 384 and 341
Population Apoptotic (%) [3]: 19% and 30%
Population Fragmented Nuclei (%) [3]: 9% and 11%
Population Healthy Nuclei (%) [3]: 80%
Population Hoechst High Intensity Objects (%) [3]: 5% and 4%
Population Membrane Permeable-Phenotype (%) [3]: 0%
Population Mitochondria Different-Phenotype (%) [3]: 20% and 42%
Population Mitotic Cells (%) [3]: 80% and 70%
Population Normal (%) [3]: 94% and 95%
Population Pyknosed Nuclei (%) [3]: 9% and 7%
Population Tubulin-Different-Phenotype (%) [3]: 20% and 22%
Total Cell Count [3]: 634 and 547
Population Apoptotic (%) [4]: 26% and 48%
Population Fragmented Nuclei (%) [4]: 8% and 7%
Population Healthy Nuclei (%) [4]: 80% and 83%
Population Hoechst High Intensity Objects (%) [4]: 14% and 9%
Population Membrane Permeable-Phenotype (%) [4]: 0%
Population Mitochondria Different-Phenotype (%) [4]: 59% and 68%
Population Mitotic Cells (%) [4]: 73% and 51%
Population Normal (%) [4]: 85% and 90%
Population Pyknosed Nuclei (%) [4]: 11% and 9%
Population Tubulin-Different-Phenotype (%) [4]: 42% and 51%
Total Cell Count [4]: 461 and 402
Population Apoptotic (%) [5]: 10% and 15%
Population Fragmented Nuclei (%) [5]: 12% and 13%
Population Healthy Nuclei (%) [5]: 81% and 80%
Population Hoechst High Intensity Objects (%) [5]: 3% and 5%
Population Membrane Permeable-Phenotype (%) [5]: 2%
Population Mitochondria Different-Phenotype (%) [5]: 16% and 24%
Population Mitotic Cells (%) [5]: 89% and 84%
Population Normal (%) [5]: 96% and 94%
Population Pyknosed Nuclei (%) [5]: 6%
Population Tubulin-Different-Phenotype (%) [5]: 15% and 20%
Total Cell Count [5]: 1052 and 775
Population Apoptotic (%) [6]: 46% and 65%
Population Fragmented Nuclei (%) [6]: 15% and 13%
Population Healthy Nuclei (%) [6]: 75% and 80%
Population Hoechst High Intensity Objects (%) [6]: 11% and 8%
Population Membrane Permeable-Phenotype (%) [6]: 1% and 0%
Population Mitochondria Different-Phenotype (%) [6]: 36% and 47%
Population Mitotic Cells (%) [6]: 53% and 34%
Population Normal (%) [6]: 88% and 91%
Population Pyknosed Nuclei (%) [6]: 9% and 5%
Population Tubulin-Different-Phenotype (%) [6]: 32% and 39%
Total Cell Count [6]: 598 and 596

CN1CCN2c3ncccc3Cc3ccccc3C2C1 (stereo not drawn) [MIRTAZAPINE]
Population Apoptotic (%) [1]: 58% and 51%
Population Fragmented Nuclei (%) [1]: 4% and 3%
Population Healthy Nuclei (%) [1]: 88% and 79%
Population Hoechst High Intensity Objects (%) [1]: 5% and 7%
Population Membrane Permeable-Phenotype (%) [1]: 0%
Population Mitochondria Different-Phenotype (%) [1]: 41% and 68%
Population Mitotic Cells (%) [1]: 41% and 48%
Population Normal (%) [1]: 94% and 92%
Population Pyknosed Nuclei (%) [1]: 7% and 17%
Population Tubulin-Different-Phenotype (%) [1]: 22% and 21%
Total Cell Count [1]: 402 and 329
Population Apoptotic (%) [2]: 45% and 47%
Population Fragmented Nuclei (%) [2]: 9% and 5%
Population Healthy Nuclei (%) [2]: 75% and 79%
Population Hoechst High Intensity Objects (%) [2]: 6%
Population Membrane Permeable-Phenotype (%) [2]: 0% and 1%
Population Mitochondria Different-Phenotype (%) [2]: 49% and 64%
Population Mitotic Cells (%) [2]: 54% and 52%
Population Normal (%) [2]: 93%
Population Pyknosed Nuclei (%) [2]: 15%
Population Tubulin-Different-Phenotype (%) [2]: 43% and 36%
Total Cell Count [2]: 228 and 240
Population Apoptotic (%) [3]: 33% and 42%
Population Fragmented Nuclei (%) [3]: 9% and 6%
Population Healthy Nuclei (%) [3]: 80% and 79%
Population Hoechst High Intensity Objects (%) [3]: 3% and 6%
Population Membrane Permeable-Phenotype (%) [3]: 0%
Population Mitochondria Different-Phenotype (%) [3]: 35% and 47%
Population Mitotic Cells (%) [3]: 66% and 57%
Population Normal (%) [3]: 97% and 93%
Population Pyknosed Nuclei (%) [3]: 10% and 14%
Population Tubulin-Different-Phenotype (%) [3]: 18% and 17%
Total Cell Count [3]: 601 and 373
Population Apoptotic (%) [4]: 44% and 32%
Population Fragmented Nuclei (%) [4]: 9% and 5%
Population Healthy Nuclei (%) [4]: 78% and 80%
Population Hoechst High Intensity Objects (%) [4]: 3% and 5%
Population Membrane Permeable-Phenotype (%) [4]: 0%
Population Mitochondria Different-Phenotype (%) [4]: 40% and 44%
Population Mitotic Cells (%) [4]: 55% and 67%
Population Normal (%) [4]: 96% and 94%
Population Pyknosed Nuclei (%) [4]: 12% and 13%
Population Tubulin-Different-Phenotype (%) [4]: 28% and 18%
Total Cell Count [4]: 274 and 314
Population Apoptotic (%) [5]: 23% and 44%
Population Fragmented Nuclei (%) [5]: 11% and 13%
Population Healthy Nuclei (%) [5]: 82% and 80%
Population Hoechst High Intensity Objects (%) [5]: 2% and 3%
Population Membrane Permeable-Phenotype (%) [5]: 1% and 0%
Population Mitochondria Different-Phenotype (%) [5]: 19% and 21%
Population Mitotic Cells (%) [5]: 76% and 55%
Population Normal (%) [5]: 97% and 96%
Population Pyknosed Nuclei (%) [5]: 6%
Population Tubulin-Different-Phenotype (%) [5]: 13% and 9%
Total Cell Count [5]: 885 and 562
Population Apoptotic (%) [6]: 31% and 30%
Population Fragmented Nuclei (%) [6]: 14% and 11%
Population Healthy Nuclei (%) [6]: 74% and 81%
Population Hoechst High Intensity Objects (%) [6]: 2% and 3%
Population Membrane Permeable-Phenotype (%) [6]: 0%
Population Mitochondria Different-Phenotype (%) [6]: 36% and 30%
Population Mitotic Cells (%) [6]: 68% and 69%
Population Normal (%) [6]: 97% and 96%
Population Pyknosed Nuclei (%) [6]: 10% and 7%
Population Tubulin-Different-Phenotype (%) [6]: 20% and 12%
Total Cell Count [6]: 390 and 521

O=C(O)c1cc2ccccc2c(Cc2c(O)c(C(=O)O)cc3ccccc23)c1O [PAMOIC ACID]
Population Apoptotic (%) [1]: 30% and 58%
Population Fragmented Nuclei (%) [1]: 9% and 7%
Population Healthy Nuclei (%) [1]: 77%
Population Hoechst High Intensity Objects (%) [1]: 7% and 6%
Population Membrane Permeable-Phenotype (%) [1]: 0%
Population Mitochondria Different-Phenotype (%) [1]: 38% and 60%
Population Mitotic Cells (%) [1]: 69% and 41%
Population Normal (%) [1]: 92% and 93%
Population Pyknosed Nuclei (%) [1]: 12% and 15%
Population Tubulin-Different-Phenotype (%) [1]: 23% and 21%
Total Cell Count [1]: 432 and 303
Population Apoptotic (%) [2]: 34% and 52%
Population Fragmented Nuclei (%) [2]: 8% and 4%
Population Healthy Nuclei (%) [2]: 79% and 81%
Population Hoechst High Intensity Objects (%) [2]: 8%
Population Membrane Permeable-Phenotype (%) [2]: 0%
Population Mitochondria Different-Phenotype (%) [2]: 44% and 55%
Population Mitotic Cells (%) [2]: 65% and 47%
Population Normal (%) [2]: 91%
Population Pyknosed Nuclei (%) [2]: 12% and 13%
Population Tubulin-Different-Phenotype (%) [2]: 34% and 26%
Total Cell Count [2]: 446 and 275
Population Apoptotic (%) [3]: 29% and 40%
Population Fragmented Nuclei (%) [3]: 8% and 5%
Population Healthy Nuclei (%) [3]: 78% and 86%
Population Hoechst High Intensity Objects (%) [3]: 6%
Population Membrane Permeable-Phenotype (%) [3]: 1% and 0%
Population Mitochondria Different-Phenotype (%) [3]: 22% and 39%
Population Mitotic Cells (%) [3]: 70% and 59%
Population Normal (%) [3]: 93%
Population Pyknosed Nuclei (%) [3]: 12% and 7%
Population Tubulin-Different-Phenotype (%) [3]: 16%
Total Cell Count [3]: 559 and 378
Population Apoptotic (%) [4]: 29% and 41%
Population Fragmented Nuclei (%) [4]: 9% and 5%
Population Healthy Nuclei (%) [4]: 75% and 79%
Population Hoechst High Intensity Objects (%) [4]: 5% and 7%
Population Membrane Permeable-Phenotype (%) [4]: 0%
Population Mitochondria Different-Phenotype (%) [4]: 27% and 43%
Population Mitotic Cells (%) [4]: 70% and 58%
Population Normal (%) [4]: 94% and 92%
Population Pyknosed Nuclei (%) [4]: 14% and 15%
Population Tubulin-Different-Phenotype (%) [4]: 22% and 18%
Total Cell Count [4]: 592 and 365
Population Apoptotic (%) [5]: 18% and 48%
Population Fragmented Nuclei (%) [5]: 11% and 8%
Population Healthy Nuclei (%) [5]: 81% and 84%
Population Hoechst High Intensity Objects (%) [5]: 2% and 7%
Population Membrane Permeable-Phenotype (%) [5]: 1% and 0%
Population Mitochondria Different-Phenotype (%) [5]: 13% and 27%
Population Mitotic Cells (%) [5]: 81% and 51%
Population Normal (%) [5]: 97% and 92%
Population Pyknosed Nuclei (%) [5]: 7% and 6%
Population Tubulin-Different-Phenotype (%) [5]: 10% and 11%
Total Cell Count [5]: 998 and 494
Population Apoptotic (%) [6]: 24% and 36%
Population Fragmented Nuclei (%) [6]: 13% and 11%
Population Healthy Nuclei (%) [6]: 79% and 82%
Population Hoechst High Intensity Objects (%) [6]: 3% and 7%
Population Membrane Permeable-Phenotype (%) [6]: 0%
Population Mitochondria Different-Phenotype (%) [6]: 18% and 27%
Population Mitotic Cells (%) [6]: 75% and 64%
Population Normal (%) [6]: 96% and 92%
Population Pyknosed Nuclei (%) [6]: 7% and 5%
Population Tubulin-Different-Phenotype (%) [6]: 10% and 12%
Total Cell Count [6]: 879 and 517
